Sampled rows, rich in hits. Any-hit rate of the full collection: about 3.5%.
MITF act: MITF TRPM1 promoter activation in melanoma cells | SK-MEL-5 TRPM1-promoter luciferase, 24 h; % of positive control, neutral wells = 0 | activation, % at 12.5 µM | hit rate 0.75% among 300,000 | AID 588334;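 active means mean activation of at least 80% with every replicate also reaching 80%; inconclusive means mean reaches 80% but some replicate falls short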;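 further: 0% = neutral control wells and 100% = parthenolide positive control wells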
Cneo AK release: Cryptococcus neoformans lysis via adenylate kinase release; hit rate 0.2% among 360,000; C. neoformans lysis, adenylate kinase release luminescence, 4 h; normalised: neutral wells 0, clomiphene wells 100; lysis activity, % at 15 µM;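 active means mean lysis activity across replicates of at least 80%, whatever share of replicates individually reach that level; inactive means mean lysis activity below 80%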
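Test system: log-phase Cryptococcus neoformans yeast cells; Quantity: yeast cell density of 5 × 10^6 cells/mL; Buffer or medium: YPD; Doses: single compound concentration per well; Timing: 4 h at 37 °C static, read 1 h later; Measured by: AK luminescence; Read-out basis: lysis from increased AK signal; Control set: Clomiphene as positive control.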
ERAP1 HTS inh: inhibitors of human ERAP1 aminopeptidase; Q9NZ08; recombinant ERAP1, Leu-AMC fluorescence, 60 min; inhibition, % at 10.7 µM; hit rate 0.15% among 340,000;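 active means mean replicate inhibition of at least 30%, or all replicates individually reaching that 30% level; inactive means mean below 30% and not every replicate reaching it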;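 further: 0% = neutral control wells and 100% = L-leucinethiol positive control wells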
Target sequence (Q9NZ08 whole entry, looked up): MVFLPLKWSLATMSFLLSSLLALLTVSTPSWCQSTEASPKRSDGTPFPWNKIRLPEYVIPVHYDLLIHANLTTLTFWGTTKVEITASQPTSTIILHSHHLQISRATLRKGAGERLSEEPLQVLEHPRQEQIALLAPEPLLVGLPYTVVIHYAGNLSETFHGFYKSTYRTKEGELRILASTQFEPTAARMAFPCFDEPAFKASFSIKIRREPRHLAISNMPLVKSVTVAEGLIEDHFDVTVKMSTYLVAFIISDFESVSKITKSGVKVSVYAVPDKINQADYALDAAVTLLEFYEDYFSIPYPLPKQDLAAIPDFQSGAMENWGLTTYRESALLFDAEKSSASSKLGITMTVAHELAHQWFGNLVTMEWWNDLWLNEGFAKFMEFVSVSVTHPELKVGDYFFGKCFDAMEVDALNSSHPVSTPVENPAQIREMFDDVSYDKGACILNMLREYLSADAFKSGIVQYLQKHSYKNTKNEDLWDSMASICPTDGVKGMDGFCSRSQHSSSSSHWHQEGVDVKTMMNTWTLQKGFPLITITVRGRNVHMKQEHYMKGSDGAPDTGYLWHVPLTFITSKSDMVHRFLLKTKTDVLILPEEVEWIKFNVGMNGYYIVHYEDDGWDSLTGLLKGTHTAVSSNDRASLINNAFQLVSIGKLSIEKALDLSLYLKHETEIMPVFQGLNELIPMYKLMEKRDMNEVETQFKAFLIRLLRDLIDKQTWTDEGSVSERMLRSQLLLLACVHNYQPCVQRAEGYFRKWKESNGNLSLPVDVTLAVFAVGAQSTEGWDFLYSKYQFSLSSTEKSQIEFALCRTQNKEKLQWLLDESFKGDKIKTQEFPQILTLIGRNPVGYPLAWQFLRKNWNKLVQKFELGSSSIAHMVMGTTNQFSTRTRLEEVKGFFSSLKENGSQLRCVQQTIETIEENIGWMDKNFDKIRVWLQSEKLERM
Wnt act: activates Wnt/beta-catenin signaling in a reporter cell assay; activator, plate reader; AID 743398; activation, % at 9.35 µM; hit rate 1.2% among 300,000; in the data active means activation above about 30%, passing the limit was not always enough; inconclusive means no clear call, values can overlap the other calls;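 further: 0% = neutral control wells and 100% = positive control wells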
Env fusion inh: HIV envelope-mediated fusion inhibition | HeLa-JRFL Env/CEM21 cell fusion, luciferase | inhibition, % at 12.3 µM | hit rate 1.1% among 360,000 | AID 651610;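 active means mean replicate inhibition score of at least 50 and every replicate individually at or above 50; inconclusive means only one of the two criteria met; inactive means mean below 50 and not all replicates reaching 50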;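 further: 0% = plate neutral controls and 100% = maraviroc near 300 nM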
esBAF inh: blocks esBAF chromatin remodeling in mouse ES cells. hit rate 2% among 350,000. Bmi1-luciferase knock-in reporter, 24 h; 100% = twice the neutral-well signal. reporter increase, % at 12.5 µM; in the data active means activation above about 40%; inconclusive means no clear call, values can overlap the other calls;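 further: 0% = median of the plate's neutral control wells and 100% = double that signal; a rise in the Bmi1 reporter signal indicates esBAF inhibition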
Numbers without * were called inactive; i = inactive; ? = inconclusive; . = no result shown; [ ] = remark or other dose.

SMILES | MITF act | Cneo AK release | ERAP1 HTS inh | Wnt act | Env fusion inh | esBAF inh
C[C@H](CO)N1C[C@H](C)[C@H](CN(C)Cc2cccnc2)OCc2ccccc2-c2c(n(C)c3ccccc23)C1=O | . | 1 | 2 | . | 59*[16.7 µM] | -1
COC(=O)C[C@H]1C=C[C@@H](NC(=O)C2CC2)[C@@H](CO)O1 | . | . | -2 | 45* | 4 | .
CCCNC(=O)Nc1ccc2c(c1)C(=O)N(C)C[C@@H](OC)[C@H](C)CN(Cc1ccncc1)[C@@H](C)CO2 | . | -2 | . | . | -3[16.7 µM] | 4
COCC(=O)N1C[C@H](C)[C@@H](OC)CN(C)C(=O)c2cc(NC(=O)Nc3cccc(F)c3)ccc2OC[C@@H]1C | . | . | -1 | . | . | .
Cc1nc(-c2ccc(NC(=O)c3ccccc3Br)cc2)cs1 | ? | . | . | 65* | -104 | .
O=C(N/N=C/C=C/c1ccccc1[N+](=O)[O-])c1cccs1 | 7 | 3 | -2 | . | -15 | 38
Brc1ccc(N=C/C=C/C=C/Nc2ccc(Br)cc2)cc1 | -15 | 0 | . | 12 | 19 | 68*
O=c1oc(-c2cccs2)nc2sc3c(c12)CCCCC3 | ? | -1 | . | -6 | -17 | 43*
CCC(=O)N[C@H]1CC[C@H](CC(=O)NCc2ccccc2OC)O[C@@H]1CO | . | 49 | 1 | . | 8[16.7 µM] | -4
O=C(C[C@@H]1CC[C@@H](NC(=O)Nc2cccc(F)c2)[C@H](CO)O1)NCC1CC1 | . | 23 | 0 | . | 7[16.7 µM] | -4
O=C(O)c1ccc(NNC(=S)Nc2cc(C(F)(F)F)ccc2Cl)cc1 | . | -3 | -5 | 7 | 5 | 54*
O=C(c1cnccn1)N1CC(=O)N2[C@H](CO)[C@@H](c3ccc(C#CC4CCCC4)cc3)[C@H]2C1 | . | . | 2 | . | . | .
C[C@H](CO)N1C[C@H](C)[C@H](CN(C)C(=O)Nc2ccccc2)OCCCC[C@H](C)Oc2ccc(NC(=O)Nc3ccc4c(c3)OCO4)cc2C1=O | . | 1 | 0 | . | -23[16.7 µM] | 49*
Cn1ccnc1SCC(=O)Nc1ccc(SC(F)F)cc1 | 109* | 0 | -2 | 28 | . | 82*
C/C=C/c1cnc2c(c1)C(=O)N([C@H](C)CO)C[C@H](C)[C@H](CN(C)S(=O)(=O)c1cn(C)cn1)O2 | . | 41 | 6 | . | . | -4
Cc1ccc(NC(=O)COc2ccc3c(c2)OCO3)c(Cl)c1 | 98* | -1 | -3 | 41* | -87 | 48*
COc1cccc(S(=O)(=O)N[C@@H]2CC[C@H](CCN)O[C@H]2CO)c1 | . | -5 | 2 | . | 66*[16.7 µM] | -1
Cc1nn2c(=O)cc(COC(=O)c3c(F)cccc3Cl)nc2s1 | 61 | 1 | 1 | 50* | . | 31
CCN(C[C@H]1N[C@@](CC)(C(=O)OC)[C@H]2C(=O)N(Cc3ccccc3)C(=O)[C@@H]12)S(=O)(=O)c1ccc(C)cc1 | -8 | 8 | . | -2 | 81* | 1
COc1cc(CNc2nc3ccccc3s2)cc(OC)c1OC | . | 4 | 0 | 1 | 1 | 8
CC(C)NC(=O)N(C)C[C@H]1Oc2ccc(NC(=O)Nc3ccccc3)cc2C(=O)N([C@H](C)CO)C[C@@H]1C | -2 | 3 | . | 36* | -34 | -6
C[C@H](CO)N1C[C@H](C)[C@H](CN(C)S(=O)(=O)c2ccc(Cl)cc2)Oc2ccc(N(C)C)cc2CC1=O | . | -21 | 3 | . | . | -1
CCOC(=O)c1cn[nH]c1NC(=S)Nc1ccc(Cl)cc1 | . | -5 | 6 | 36* | i | -7
COc1ccc(C(=O)Nc2ccccc2NC(=O)c2ccc(OC)cc2)cc1 | 16 | 1 | . | 2 | -17 | 1
Cc1ccc(-n2nnc(-c3cc4ccccc4n3C)n2)cc1 | 75 | -1 | . | 11 | -92 | 58*
SMILES | MITF act | Cneo AK release | ERAP1 HTS inh | Wnt act | Env fusion inh | esBAF inh
Cc1cccnc1NC(=S)NC(=O)c1cccs1 | 33 | -13 | 4 | 34* | . | 15
O=c1c2ccccc2nc2n1-c1ccccc1CCC2 | . | -1 | . | -3 | -39 | 0
CCC(=O)Nc1sc2c(c1C#N)CCC2 | -20 | . | 4 | -1 | 6 | .
O=C(NNC1=Nc2ccccc2SC1)c1ccc(Cl)cc1 | . | 4 | 0 | -2 | 61* | .
O=C(CCNC(=O)c1ccc(Cl)cc1)NC1CCCCCC1 | 10 | -3 | -1 | 38* | . | 26
CCn1c(C)nc2cc(C(=O)N/N=C(\C)c3ccccc3O)ccc21 | 90* | . | -3 | 6 | -12 | .
CN(CCc1ccccc1)C(c1ccnc2ccccc12)c1nnnn1-c1ccc2c(c1)OCCO2 (stereo unspecified) | . | . | -1 | -2 | 60* | .
Cc1ccc(-c2ccc3c(c2)O[C@@H](CN(C)C(=O)C2CCCCC2)[C@@H](C)CN([C@@H](C)CO)S3(=O)=O)cc1 | . | . | . | . | 9[16.7 µM] | .
Nc1c(-c2cccc([N+](=O)[O-])c2)nc2ccccn12 | 78 | . | . | -2 | -17 | 59*
O=C(C1CC1)N1CC(=O)N2[C@H](C1)[C@@H](c1ccc(C#CC3CCCC3)cc1)[C@@H]2CO | . | . | 0 | . | . | .
O=C(O)CCn1c2ccccc2c2nc3ccccc3nc21 | . | -2 | -1 | 2 | -4 | 50*
O=C(NCCCN1CCCCCC1)c1ccc2c(Cl)c3c(nc2c1)CCCC3 | 1 | . | 7 | -2 | 9 | .
CCCN(CC1CC1)C(=O)CSc1ncnc2sc(C)c(C)c12 | -3 | -2 | . | . | 69* | 9
C[C@H]1CN([C@@H](C)CO)C(=O)c2cc(NS(=O)(=O)c3ccccc3)ccc2O[C@H]1CN(C)C | . | 0 | -3 | . | 3[16.7 µM] | 2
Cc1ccc(S(=O)(=O)Nc2ccc3c(c2)C(=O)N([C@@H](C)CO)C[C@@H](C)[C@H](CN(C)S(=O)(=O)c2cccs2)O3)cc1 | . | -1 | 0 | . | . | 0
O=C(c1cccc(COc2ccc(Cl)cc2Cl)c1)N1CCN(c2ccccn2)CC1 | 30 | 0 | . | . | . | 27
Nc1ncnc2c(C3OC(CO)C(O)C3O)c[nH]c12 (stereo unspecified) | -99 | . | -8 | -5 | 95* | .
COCCNC(=O)C[C@@H]1CC[C@@H]2[C@H](COC[C@H](O)CN2Cc2cccc(-c3ccncc3)c2)O1 | . | -1 | 1 | . | 27[16.7 µM] | -10
Cc1ccnc(NC(=O)Nc2cccc(F)c2)c1 | . | -7 | . | . | -421 | -11
CCOC(=O)C1=C(CSc2nc(CC)c(C)cc2C#N)OC(N)=C(C#N)C1c1ccccc1 (stereo unspecified) | . | -1 | . | . | . | 5
Cc1cc(C)n(CC(=O)N/N=C/c2cc(Br)cc([N+](=O)[O-])c2O)n1 | 8 | . | 3 | -2 | -10 | .
COc1ccc(NC(=O)Nc2ccc3c(c2)C(=O)N([C@H](C)CO)C[C@H](C)[C@H](CN(C)C)OCCCC[C@H](C)O3)cc1 | . | -3 | -4 | . | 10[16.7 µM] | -2
Cc1ccc(S(=O)(=O)N(C)C[C@H]2OCCCC[C@H](C)Oc3ccc(NS(C)(=O)=O)cc3C(=O)N([C@@H](C)CO)C[C@@H]2C)cc1 | . | -2 | 1 | . | 1[16.7 µM] | -5
